Experimental data: ChEMBL document CHEMBL1153278, “Discovery of novel non-peptidic beta-alanine piperazine amide derivatives and their optimization to achiral, easily accessible, potent and selective somatostatin sst1 receptor antagonists” (Bioorg Med Chem Lett, 2009)

Legend:
[1] = target: Somatostatin receptor type 1 (Rattus norvegicus, UniProt P28646); experiment: Binding affinity to rat sst1 receptor
Method in brief: (§1)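 Receptor binding run on rat sst1 and sst2 and on human sst1–sst5; affinities given as pKd, mean ± SEM of 3–6 experiments.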

[2] = target: Somatostatin receptor type 2 (Rattus norvegicus, UniProt P30680); experiment: Binding affinity to rat sst2 receptor; method in brief: as §1
[3] = target: Somatostatin receptor type 3 (Homo sapiens, UniProt P32745); experiment: Binding affinity to human sst3 receptor; method in brief: as §1
[4] = Binding affinity to adrenergic alpha1 receptor
[5] = target: Somatostatin receptor type 4 (Homo sapiens, UniProt P31391); experiment: Binding affinity to human sst4 receptor; method in brief: as §1
Cytochrome P450 3A4 = Cytochrome P450 3A4 (Homo sapiens, UniProt P08684); experiment: Inhibition of human CYP3A4 by microplate-based direct fluorometric assay; assay type: ADME
[6] = target: T1, Somatostatin receptor type 1 (Homo sapiens, UniProt P30872); experiment: Antagonist activity at human sst1 receptor assessed as inhibition of forskolin-stimulated cAMP accumulation by luciferase assay; assay type: functional
Cytochrome P450 2D6 = Cytochrome P450 2D6 (Homo sapiens, UniProt P10635); experiment: Inhibition of human CYP2D6 by microplate-based direct fluorometric assay; assay type: ADME
[7] = target: Somatostatin receptor type 2 (Homo sapiens, UniProt P30874); experiment: Binding affinity to human sst2 receptor; method in brief: as §1
V79 = experiment: Genotoxicity in Chinese hamster V79 cells by micronucleus test; assay type: toxicity, cell-based, Cricetulus griseus
[8] = Tmax in mouse at 10 umol/kg, iv and 30 umol/kg, po; assay type: ADME, organism-based; conditions: in vivo
Method in brief: (§2)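 Mice dosed by the intravenous and the oral route; drug levels followed in both plasma and brain; apparent terminal half-life taken from plasma; oral bioavailability estimated.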

D(4) dopamine receptor = target: T2, D(4) dopamine receptor (Homo sapiens, UniProt P21917); experiment: Binding affinity to dopamine D4 receptor
T2 sequence (P21917 whole entry): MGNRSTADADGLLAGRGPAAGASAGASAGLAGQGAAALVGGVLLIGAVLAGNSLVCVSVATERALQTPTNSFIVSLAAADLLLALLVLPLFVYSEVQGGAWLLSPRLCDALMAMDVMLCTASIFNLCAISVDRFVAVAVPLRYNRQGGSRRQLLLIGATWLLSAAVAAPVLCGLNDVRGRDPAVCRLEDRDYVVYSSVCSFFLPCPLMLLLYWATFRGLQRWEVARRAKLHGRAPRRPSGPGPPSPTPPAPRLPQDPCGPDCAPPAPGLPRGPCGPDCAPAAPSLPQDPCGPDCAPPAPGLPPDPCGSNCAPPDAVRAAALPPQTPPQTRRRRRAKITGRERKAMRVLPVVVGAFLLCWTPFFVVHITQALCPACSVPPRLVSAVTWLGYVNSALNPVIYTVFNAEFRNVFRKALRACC

[9] = Apparent terminal half life in mouse plasma at 10 umol/kg, iv and 30 umol/kg, po; assay type: ADME, organism-based; conditions: read-out: beta t1/2 (converted); method in brief: as §2
[10] = Oral bioavailability in mouse at 30 umol/kg; assay type: ADME, organism-based; conditions: in vivo; method in brief: as §2
[11] = target: Somatostatin receptor type 1 (Rattus norvegicus) (UniProt P28646); experiment: Antagonist activity at rat sst1 receptor assessed as inhibition of forskolin-stimulated cAMP accumulation by luciferase assay; assay type: functional
[12] = target: T1, Somatostatin receptor type 1; experiment: Binding affinity to human sst1 receptor; method in brief: as §1
Cytochrome P450 2C19 = Cytochrome P450 2C19 (Homo sapiens, UniProt P33261); experiment: Inhibition of human CYP2C19 by microplate-based direct fluorometric assay; assay type: ADME
[13] = Ratio of drug level in brain to plasma in mouse at 10 umol/kg, iv and 30 umol/kg, po; assay type: ADME, organism-based
Method in brief: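 Pharmacokinetic study in mice given a single intravenous dose or an oral dose. Drug concentrations were measured in plasma and brain over time after each route. The brain/plasma concentration ratio was derived for each route.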

D(2) dopamine receptor = D(2) dopamine receptor (Homo sapiens, UniProt P14416); experiment: Binding affinity to dopamine D2 receptor
Cytochrome P450 1A2 = target: T3, Cytochrome P450 1A2 (Homo sapiens, UniProt P05177); experiment: Inhibition of human CYP1A2 by microplate-based direct fluorometric assay; assay type: ADME
T3 sequence (P05177 whole entry): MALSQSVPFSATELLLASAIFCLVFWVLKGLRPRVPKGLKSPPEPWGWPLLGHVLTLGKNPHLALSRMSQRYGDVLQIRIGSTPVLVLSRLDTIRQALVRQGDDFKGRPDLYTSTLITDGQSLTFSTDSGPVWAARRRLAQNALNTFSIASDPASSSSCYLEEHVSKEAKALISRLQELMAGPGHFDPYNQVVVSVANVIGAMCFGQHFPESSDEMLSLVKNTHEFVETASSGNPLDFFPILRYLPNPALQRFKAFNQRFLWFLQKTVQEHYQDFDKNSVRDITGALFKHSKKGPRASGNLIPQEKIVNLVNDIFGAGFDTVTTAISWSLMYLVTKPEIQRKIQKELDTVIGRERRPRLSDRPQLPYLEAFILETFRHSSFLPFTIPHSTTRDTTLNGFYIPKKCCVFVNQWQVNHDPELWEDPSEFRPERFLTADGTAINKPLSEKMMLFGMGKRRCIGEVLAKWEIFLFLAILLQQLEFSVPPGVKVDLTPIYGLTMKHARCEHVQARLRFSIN

Rattus norvegicus = organism: Rattus norvegicus; experiment: Selectivity for rat sst1 receptor over rat sst2 receptor
[14] = target: Somatostatin receptor type 5 (Homo sapiens, UniProt P35346); experiment: Binding affinity to human sst5 receptor; method in brief: as §1
Sequence of Somatostatin receptor type 5 (P35346 whole entry): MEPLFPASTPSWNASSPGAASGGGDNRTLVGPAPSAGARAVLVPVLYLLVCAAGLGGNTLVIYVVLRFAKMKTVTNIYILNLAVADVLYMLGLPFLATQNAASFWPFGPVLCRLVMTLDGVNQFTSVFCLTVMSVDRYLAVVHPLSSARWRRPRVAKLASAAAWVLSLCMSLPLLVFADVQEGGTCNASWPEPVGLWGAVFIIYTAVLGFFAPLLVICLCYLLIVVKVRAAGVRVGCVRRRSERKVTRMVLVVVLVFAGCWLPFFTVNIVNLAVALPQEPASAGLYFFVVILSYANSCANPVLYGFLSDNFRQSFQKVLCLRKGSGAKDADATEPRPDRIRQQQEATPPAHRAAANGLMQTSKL

Sequence of Somatostatin receptor type 3 (P32745 whole entry): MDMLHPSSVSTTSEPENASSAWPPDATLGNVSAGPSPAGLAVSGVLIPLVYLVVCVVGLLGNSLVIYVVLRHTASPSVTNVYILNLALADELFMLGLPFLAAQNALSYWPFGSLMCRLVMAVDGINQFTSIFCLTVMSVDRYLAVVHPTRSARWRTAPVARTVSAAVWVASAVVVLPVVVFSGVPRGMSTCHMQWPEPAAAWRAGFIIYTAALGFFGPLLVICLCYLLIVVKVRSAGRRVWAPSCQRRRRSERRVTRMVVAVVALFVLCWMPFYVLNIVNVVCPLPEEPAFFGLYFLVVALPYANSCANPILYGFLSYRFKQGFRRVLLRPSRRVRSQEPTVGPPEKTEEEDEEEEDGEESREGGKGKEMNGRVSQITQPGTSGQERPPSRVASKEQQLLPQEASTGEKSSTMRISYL
Sequence of Somatostatin receptor type 4 (P31391 whole entry): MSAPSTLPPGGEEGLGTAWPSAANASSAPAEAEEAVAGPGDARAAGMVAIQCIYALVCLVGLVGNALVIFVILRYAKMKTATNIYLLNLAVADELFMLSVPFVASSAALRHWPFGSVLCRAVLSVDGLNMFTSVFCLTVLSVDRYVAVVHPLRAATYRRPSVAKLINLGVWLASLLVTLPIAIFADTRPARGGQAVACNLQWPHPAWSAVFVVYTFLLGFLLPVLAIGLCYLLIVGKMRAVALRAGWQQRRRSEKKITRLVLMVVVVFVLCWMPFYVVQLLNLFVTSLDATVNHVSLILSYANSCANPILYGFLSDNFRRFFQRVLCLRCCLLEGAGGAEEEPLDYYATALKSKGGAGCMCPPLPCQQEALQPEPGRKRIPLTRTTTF
Sequence of Somatostatin receptor type 2 (Rattus norvegicus, UniProt P30680) (P30680 whole entry): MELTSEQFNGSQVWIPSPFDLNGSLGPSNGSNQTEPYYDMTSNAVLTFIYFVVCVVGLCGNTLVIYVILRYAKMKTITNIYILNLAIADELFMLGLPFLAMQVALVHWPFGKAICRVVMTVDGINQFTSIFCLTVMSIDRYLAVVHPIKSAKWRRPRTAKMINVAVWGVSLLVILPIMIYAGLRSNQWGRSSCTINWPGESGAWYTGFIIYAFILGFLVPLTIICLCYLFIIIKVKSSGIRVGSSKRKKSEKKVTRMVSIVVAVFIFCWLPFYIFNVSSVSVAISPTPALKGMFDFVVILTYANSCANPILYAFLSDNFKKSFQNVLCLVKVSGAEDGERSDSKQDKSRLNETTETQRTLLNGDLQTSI
Sequence of Somatostatin receptor type 2 (Homo sapiens, UniProt P30874) (P30874 whole entry): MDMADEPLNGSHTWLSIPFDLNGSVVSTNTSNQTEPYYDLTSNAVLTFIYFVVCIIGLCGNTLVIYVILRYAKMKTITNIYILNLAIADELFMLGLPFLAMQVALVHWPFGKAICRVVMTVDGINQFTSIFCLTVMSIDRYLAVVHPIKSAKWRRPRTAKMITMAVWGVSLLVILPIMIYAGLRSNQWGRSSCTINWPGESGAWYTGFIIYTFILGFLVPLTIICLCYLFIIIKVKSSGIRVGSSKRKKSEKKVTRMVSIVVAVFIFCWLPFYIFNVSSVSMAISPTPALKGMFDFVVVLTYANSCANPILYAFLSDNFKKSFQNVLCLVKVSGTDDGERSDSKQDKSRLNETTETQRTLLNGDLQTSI
Sequence of Somatostatin receptor type 1 (Rattus norvegicus, UniProt P28646) (P28646 whole entry): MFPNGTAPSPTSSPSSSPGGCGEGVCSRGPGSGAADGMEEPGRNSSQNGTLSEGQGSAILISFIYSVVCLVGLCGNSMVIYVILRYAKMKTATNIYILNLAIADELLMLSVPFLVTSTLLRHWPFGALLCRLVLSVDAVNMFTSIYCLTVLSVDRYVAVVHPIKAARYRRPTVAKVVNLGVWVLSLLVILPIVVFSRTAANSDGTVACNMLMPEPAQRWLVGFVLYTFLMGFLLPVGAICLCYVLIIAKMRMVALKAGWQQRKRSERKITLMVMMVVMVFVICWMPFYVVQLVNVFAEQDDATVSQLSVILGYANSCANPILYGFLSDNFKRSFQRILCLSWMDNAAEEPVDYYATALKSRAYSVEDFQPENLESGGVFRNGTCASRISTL
T1 sequence (P30872 whole entry): as the sequence (P28646 whole entry) above, with P8S, T11S, S16P, G20S, V25G, C26G, S32A, S45A, A385T, S389T counted along it
Sequence of Cytochrome P450 2C19 (P33261 whole entry): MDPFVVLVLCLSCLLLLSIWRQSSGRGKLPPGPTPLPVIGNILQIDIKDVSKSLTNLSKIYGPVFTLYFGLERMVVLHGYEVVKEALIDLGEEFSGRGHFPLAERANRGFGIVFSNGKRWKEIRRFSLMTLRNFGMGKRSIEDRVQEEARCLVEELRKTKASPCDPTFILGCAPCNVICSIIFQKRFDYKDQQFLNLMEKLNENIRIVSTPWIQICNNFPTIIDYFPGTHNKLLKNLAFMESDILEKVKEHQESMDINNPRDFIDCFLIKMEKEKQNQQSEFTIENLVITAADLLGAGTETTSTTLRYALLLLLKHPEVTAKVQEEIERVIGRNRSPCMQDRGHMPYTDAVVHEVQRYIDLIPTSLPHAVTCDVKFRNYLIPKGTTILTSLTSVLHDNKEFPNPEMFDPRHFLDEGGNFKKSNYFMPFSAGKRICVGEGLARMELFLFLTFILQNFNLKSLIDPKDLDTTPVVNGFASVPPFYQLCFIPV
Sequence of D(2) dopamine receptor (P14416 whole entry): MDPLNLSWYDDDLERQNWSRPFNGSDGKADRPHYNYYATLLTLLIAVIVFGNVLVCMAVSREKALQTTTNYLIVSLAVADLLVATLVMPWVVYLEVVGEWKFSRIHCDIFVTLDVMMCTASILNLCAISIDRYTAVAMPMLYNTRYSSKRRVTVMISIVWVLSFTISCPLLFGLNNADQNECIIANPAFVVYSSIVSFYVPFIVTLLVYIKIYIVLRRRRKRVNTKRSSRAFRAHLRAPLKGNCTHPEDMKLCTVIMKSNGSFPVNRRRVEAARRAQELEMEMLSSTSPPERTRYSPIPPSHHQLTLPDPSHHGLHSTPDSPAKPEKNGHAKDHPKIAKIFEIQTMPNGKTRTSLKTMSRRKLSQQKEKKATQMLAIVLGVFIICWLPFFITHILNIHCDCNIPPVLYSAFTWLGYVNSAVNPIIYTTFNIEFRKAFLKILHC
Sequence of Cytochrome P450 3A4 (P08684 whole entry): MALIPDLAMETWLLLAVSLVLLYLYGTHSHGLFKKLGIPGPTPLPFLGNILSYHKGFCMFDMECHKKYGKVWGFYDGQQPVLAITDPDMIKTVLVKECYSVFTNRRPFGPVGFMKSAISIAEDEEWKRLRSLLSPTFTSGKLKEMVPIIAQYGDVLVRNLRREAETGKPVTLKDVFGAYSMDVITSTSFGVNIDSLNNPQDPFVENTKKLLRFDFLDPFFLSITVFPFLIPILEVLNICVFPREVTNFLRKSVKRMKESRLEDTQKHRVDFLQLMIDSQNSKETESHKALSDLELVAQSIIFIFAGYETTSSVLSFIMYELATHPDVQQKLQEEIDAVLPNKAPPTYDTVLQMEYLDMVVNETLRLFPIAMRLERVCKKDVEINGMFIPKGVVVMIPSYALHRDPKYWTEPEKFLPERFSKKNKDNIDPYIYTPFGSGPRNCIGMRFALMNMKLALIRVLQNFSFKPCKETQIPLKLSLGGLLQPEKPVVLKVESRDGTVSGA
Sequence of Somatostatin receptor type 1 (Rattus norvegicus) (P28646 whole entry): as the sequence (P28646 whole entry) above
Sequence of Cytochrome P450 2D6 (P10635 whole entry): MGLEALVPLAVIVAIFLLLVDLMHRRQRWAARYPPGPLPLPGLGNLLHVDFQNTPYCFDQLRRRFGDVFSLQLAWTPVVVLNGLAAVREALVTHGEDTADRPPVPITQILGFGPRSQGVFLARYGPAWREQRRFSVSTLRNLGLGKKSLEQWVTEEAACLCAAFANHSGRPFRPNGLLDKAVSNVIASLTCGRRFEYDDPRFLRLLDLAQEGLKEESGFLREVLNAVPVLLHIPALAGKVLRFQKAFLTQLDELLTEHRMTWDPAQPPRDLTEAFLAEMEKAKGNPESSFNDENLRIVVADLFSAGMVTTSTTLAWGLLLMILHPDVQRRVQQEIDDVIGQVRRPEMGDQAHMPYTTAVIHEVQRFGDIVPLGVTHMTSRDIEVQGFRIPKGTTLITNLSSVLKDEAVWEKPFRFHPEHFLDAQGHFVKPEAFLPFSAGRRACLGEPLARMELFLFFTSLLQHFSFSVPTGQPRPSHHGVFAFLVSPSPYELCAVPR

Row | Kd [1] [µM] | Kd [2] [µM] | SMILES | also measured
1 | 0.00195 |  | CN(CCC(=O)N1CCN(c2ccc(F)cc2)CC1)CCC1c2ccccc2-c2ccccc21 | 
2 | 0.00468 | 0.912 | CC(C)N(CCC(=O)N1CCN(c2ccc([N+](=O)[O-])cc2)CC1)CCC1c2ccccc2-c2ccccc21 | 
3 | 0.0316 |  | CN(CCC(=O)N1CCN(c2ccc(C(F)(F)F)cc2)CC1)CCC1c2ccccc2-c2ccccc21 | 
4 | 0.0295 | 18.6 | CN(CCC(=O)N1CCN(c2ccc([N+](=O)[O-])cc2)CC1)CCC1c2ccccc2Cc2ccccc21 | 
5 | 0.0115 | 5.13 | CN(CCC(=O)N1CCN(c2ccc([N+](=O)[O-])cc2)CC1)CCC1c2ccccc2C=Cc2ccccc21 | 
6 | 0.000891 | 6.76 | CN(CCC(=O)N1CCN(c2ccc([N+](=O)[O-])cc2)CC1)CCC1c2ccccc2Oc2ccccc21 | fold change (FC) (Rattus norvegicus): > 1000
7 | 0.00708 | 4.07 | C=CCN(CCC(=O)N1CCN(c2ccc([N+](=O)[O-])cc2)CC1)CCC1c2ccccc2-c2ccccc21 | 
8 | 0.0126 | 6.03 | CN(CCC(=O)N1CCN(c2ccc([N+](=O)[O-])cc2)CC1)CCC1c2ccccc2Sc2ccccc21 | 
9 | 0.0182 | 3.47 | CN(CCC(=O)N1CCN(c2ccc([N+](=O)[O-])cc2)CC1)CCC1c2ccccc2CCc2ccccc21 | fold change (FC) (Rattus norvegicus): > 100
10 | 0.0457 | 6.92 | O=C(CCN(CCC1c2ccccc2-c2ccccc21)CC1CC1)N1CCN(c2ccc([N+](=O)[O-])cc2)CC1 | 
11 | 0.000708 | 6.92 | CN(CCC(=O)N1CCN(c2ccc([N+](=O)[O-])cc2)CC1)CCC1c2ccccc2-c2ccccc21 | fold change (FC) (Rattus norvegicus): > 1000
12 | 0.0017 |  | CN(CCC(=O)N1CCN(c2ccc(Cl)cc2)CC1)CCC1c2ccccc2-c2ccccc21 | 
13 | 0.000955 | 1.82 | CCN(CCC(=O)N1CCN(c2ccc([N+](=O)[O-])cc2)CC1)CCC1c2ccccc2-c2ccccc21 | 

The remaining lines, values behind:

Row | SMILES | Kd [1] [µM] | Kd [2] [µM] | also measured
14 | CN(CCC(=O)N1CCN(c2ccc([N+](=O)[O-])cc2)CC1)CCc1cccc2ccccc12 | 0.0776 | 8.71 | 
15 | CN(CCC(=O)N1CCN(c2ccc(F)c(F)c2)CC1)CCC1c2ccccc2-c2ccccc21.Cl | 0.000575 | 19.5 | Kd [3]: 2.69 µM; pKd [4]: 6.53; Kd [5]: 2.4 µM; IC50 (Cytochrome P450 3A4): > 10 µM; pKb [6]: 8.46; IC50 (Cytochrome P450 2D6): 1.3 µM; Kd [7]: 12.3 µM; Activity (V79): Non-toxic; Tmax [8]: 1 h; Kd (D(4) dopamine receptor): 0.126 µM; half-life [9]: 6 h; bioavailability [10]: 7%; pKb [11]: 8.55; Kd [12]: 0.00537 µM; IC50 (Cytochrome P450 2C19): > 10 µM; Kp [13]: > 1; Kd (D(2) dopamine receptor): 0.776 µM; IC50 (Cytochrome P450 1A2): > 10 µM; fold change (FC) (Rattus norvegicus): > 10000
16 | CN(CCC(=O)N1CCN(c2ccc([N+](=O)[O-])cc2)CC1)CCn1c2ccccc2c2ccccc21 | 0.331 | 14.5 | 
17 | CN(CCC(=O)N1CCN(c2cccc(C(F)(F)F)c2)CC1)CCC1c2ccccc2-c2ccccc21 | 0.0617 |  | 
18 | CN(CCC(=O)N1CCN(c2cccc(=O)n2C)CC1)CCC1c2ccccc2-c2ccccc21 | 0.00214 |  | 
19 | CN(CCC(=O)N1CCN(c2ccccc2Cl)CC1)CCC1c2ccccc2-c2ccccc21 | 0.024 |  | 
20 | CN(CCC(=O)N1CCN(c2ccc([N+](=O)[O-])cc2)CC1)CCc1ccc2ccccc2c1 | 0.275 | 16.6 | 
21 | CN(CCC(=O)N1CCN(c2ccc3nccn3n2)CC1)CCC1c2ccccc2-c2ccccc21 | 0.0011 |  | 
22 | Cc1cccc(C)c1N1CCN(C(=O)CCN(C)CCC2c3ccccc3-c3ccccc32)CC1 | > 1 |  | 
23 | CN(CCC(=O)N1CCN(c2ccc([N+](=O)[O-])cc2)CC1)CCC(c1ccccc1)c1ccccc1 | 0.0138 | 8.32 | 
24 | CN(CCC(=O)N1CCN(c2ccc3nonc3c2)CC1)CCC1c2ccccc2-c2ccccc21 | 0.000741 | 4.17 | Kd [3]: 1.2 µM; Kd [5]: 1.15 µM; Kd [7]: 4.17 µM; Kd [12]: 0.00263 µM; fold change (FC) (Rattus norvegicus): > 10000
25 | CN(CCC(=O)N1CCN(c2ccc(F)cc2F)CC1)CCC1c2ccccc2-c2ccccc21 | 0.00331 |  | 
26 | CN(CCC(=O)N1CCN(c2ccc(=O)n(C)n2)CC1)CCC1c2ccccc2-c2ccccc21 | 0.00661 |  | 
27 | CN(CCC(=O)N1CCN(c2cccc(Cl)c2)CC1)CCC1c2ccccc2-c2ccccc21 | 0.0178 |  | 
28 | CN(CCC(=O)N1CCN(c2cccc(F)c2)CC1)CCC1c2ccccc2-c2ccccc21 | 0.00363 |  | 
29 | CN(CCC(=O)N1CCN(c2ccc(Cl)c(Cl)c2)CC1)CCC1c2ccccc2-c2ccccc21 | 0.00191 |  | 
30 | CN(CCC(=O)N1CCN(c2ccccc2C#N)CC1)CCC1c2ccccc2-c2ccccc21 | 0.00457 |  | 
31 | CN(CCC(=O)N1CCN(c2ccc(F)c(F)c2)CC1)CCC1c2ccccc2Oc2ccccc21 | 0.000776 | 6.46 | Kd [3]: 2.82 µM; pKd [4]: 6.55; Kd [5]: 3.39 µM; IC50 (Cytochrome P450 3A4): > 10 µM; pKb [6]: 8.13; IC50 (Cytochrome P450 2D6): < 1 µM; Kd [7]: 6.92 µM; Activity (V79): Non-toxic; Tmax [8]: 1 h; Kd [14]: 14.5 µM; Kd (D(4) dopamine receptor): 0.49 µM; half-life [9]: 11 h; bioavailability [10]: 19%; pKb [11]: 7.93; Kd [12]: 0.00162 µM; IC50 (Cytochrome P450 2C19): > 10 µM; Kp [13]: > 1; Kd (D(2) dopamine receptor): 0.49 µM; IC50 (Cytochrome P450 1A2): > 10 µM; fold change (FC) (Rattus norvegicus): > 10000
32 | CN(CCC(=O)N1CCN(c2ccc3nonc3c2)CC1)CCC1c2ccccc2Oc2ccccc21 | 0.000324 | 8.13 | Kd [3]: 1.62 µM; Kd [5]: 1.45 µM; Kd [12]: 0.00214 µM; fold change (FC) (Rattus norvegicus): > 10000
33 | CN(CCC(=O)N1CCN(c2ccncc2)CC1)CCC1c2ccccc2-c2ccccc21 | 0.0214 |  | 
34 | CN(CCC(=O)N1CCN(c2ccc3c(c2)OCO3)CC1)CCC1c2ccccc2-c2ccccc21 | 0.00457 |  | 
